For data set [1], the target named is T1, Oxysterol-binding protein 1 (Homo sapiens, UniProt P22059).
T1 sequence (P22059 whole entry): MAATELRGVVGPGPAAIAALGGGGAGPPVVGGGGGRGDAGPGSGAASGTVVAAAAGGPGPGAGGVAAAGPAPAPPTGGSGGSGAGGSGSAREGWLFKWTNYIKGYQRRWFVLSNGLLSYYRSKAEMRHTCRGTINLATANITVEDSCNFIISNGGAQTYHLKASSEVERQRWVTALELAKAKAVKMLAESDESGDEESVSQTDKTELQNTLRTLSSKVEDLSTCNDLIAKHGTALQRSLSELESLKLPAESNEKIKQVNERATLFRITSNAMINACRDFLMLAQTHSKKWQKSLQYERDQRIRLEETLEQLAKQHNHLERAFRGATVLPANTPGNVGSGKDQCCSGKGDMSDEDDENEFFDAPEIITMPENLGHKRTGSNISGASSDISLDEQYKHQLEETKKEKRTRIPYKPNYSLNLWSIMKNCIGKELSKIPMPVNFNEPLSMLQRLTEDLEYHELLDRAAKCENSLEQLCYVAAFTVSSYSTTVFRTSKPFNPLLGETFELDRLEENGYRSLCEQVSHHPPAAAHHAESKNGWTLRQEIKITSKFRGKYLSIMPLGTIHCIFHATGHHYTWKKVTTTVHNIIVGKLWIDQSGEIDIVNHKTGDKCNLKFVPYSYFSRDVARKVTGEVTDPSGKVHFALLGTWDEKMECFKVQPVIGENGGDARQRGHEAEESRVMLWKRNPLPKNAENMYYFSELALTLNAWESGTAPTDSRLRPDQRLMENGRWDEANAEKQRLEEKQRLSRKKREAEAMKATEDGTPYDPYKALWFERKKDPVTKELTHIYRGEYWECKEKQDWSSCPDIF
Kind of data set: Inhibition of human C-terminal 6-His tagged OSBP ORD domain (401 to 807 residues) expressed in baculovirus-infected Sf9 cells assessed as reduction in DHE transfer from liposome (Le mimicking ER) to liposome (Lg mimicking golgi) with compound by FRET assay. In short, it runs like this:
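Purified human OSBP ORD (401-807, C-terminal 6×His) from baculovirus-infected Sf9 cells, used in a DHE sterol transfer fluorescence assay. Signal corrected for compound fluorescence. Kinetics fitted linearly or by ΔF = ΔFmax(1 − e^−kt) to give apparent k, which was plotted against compound concentration. Ki from a quadratic (tight binders) or hyperbolic equation, three independent experiments.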

Data set [2] relates to A549. As to the kind of experiment: Antiproliferative activity against human A549 cells assessed as inhibition of cell proliferation incubated for 72 hrs by CellTiter-Glo luminescent assay. The format is functional, cell-based. Conditions: A549, 72 h. In short, it runs like this:
(§1)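 A549 in RPMI 1640 and U-87MG in DMEM, each with 10% FCS and 1% glutamine, at 37 °C and 5% CO₂. Cells seeded at 3000/well, dosed the next day, treated 72 h. Viability read by CellTiter-Glo luminescence with DMSO-treated cells set to 100%. IC50 taken from survival curves over three independent experiments.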
For orientation: ATP-based viability assays read luminescence as a measure of living cells.

The subject of data set [3] is U-87 MG. Kind of data set: Antiproliferative activity against human U-87 MG cells assessed as inhibition of cell proliferation incubated for 72 hrs by CellTiter-Glo luminescent assay. The format is functional, cell-based, U-87MG ATCC. In short, it runs like this:
as §1

Data set [4] can be described thus: Metabolic stability in mouse liver microsomes assessed as intrinsic clearance at 2.5 uM and measured upto 45 mins in presence of NADPH by LC-MS/MS analysis. It counts as ADME, Microsome. Particulars: read-out: CLH. On the technique in general: Microsomes from liver hold many membrane-bound enzymes, among them those of drug oxidation.
Data set [5] is described as follows: Metabolic stability in mouse liver microsomes assessed as compound remaining at 2.5 uM and measured after 45 mins in presence of NADPH by LC-MS/MS analysis. Particulars: read-out: Stability. The format is ADME, Microsome.
Data set [6] is described as follows: Metabolic stability in mouse plasma assessed as compound remaining at 5 uM and measured after 120 mins by UPLC-MS/MS analysis. The format is ADME, cell-free. Particulars: read-out: Stability. In short, it runs like this: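 Male mouse plasma at 37 °C with compound added from a 5 µM solution […]. Sampled at 0, 15, 30, 45, 60 and 120 min, quenched with acetonitrile and read by LC-MS/MS (MRM) in duplicate. Procaine positive control. Remaining % and t1/2 derived from MRM area relative to t = 0.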

A short description of data set [7]: Metabolic stability in mouse liver microsomes assessed as compound remaining at 2.5 uM and measured after 45 mins in absence of NADPH by LC-MS/MS analysis. The format is ADME, Microsome. Particulars: read-out: Stability.

The structures appear in SMILES notation.

The Ki is the dissociation constant of the complex between target and ligand, obtained from inhibition or displacement. The term IC50 denotes the point on the concentration scale where inhibition reaches its midpoint. Turning to `COc1cc(/C=C/c2cc(O)c3c(c2)OC(C)(C)CC3)cc2c1O[C@]1(C)C[C@@H](O)[C@@H](OC=O)C(C)(C)[C@H]1C2`, the Ki in data set [1] came to 829 nM. Also, the IC50 stood at 2150 nM in data set [2] and 500 nM in data set [3].

With `COc1cc(/C=C/c2cc(O)c(CC=C(C)C)c(O)c2)cc2c1O[C@@]1(C)[C@H](C2)C(C)(C)[C@H](O)C[C@@H]1O`, in data set [1], the Ki came to 254 nM. For the same molecule, the IC50 amounted to 1120 nM in data set [2] and 510 nM in data set [3].

With `COc1cc(/C=C/c2cc(O)c3c(c2)OC(C)(C)C(O)C3)cc2c1O[C@]1(C)C[C@@H](O)[C@@H](O)C(C)(C)[C@H]1C2` (stereo partly specified) [SCHWEINFURTHIN H], the Ki in data set [1] is 401 nM. Besides, the IC50 in data set [2] came to 1790 nM; in data set [3], 656 nM.

As for `COc1cc(CCc2cc(O)c3c(c2)OC(C)(C)CC3)cc2c1O[C@]1(C)CC[C@@H](OC=O)C(C)(C)[C@H]1C2`, in data set [1], the Ki was determined as 3700 nM. Also, the IC50 in data set [2] was greater than 10000 nM; in data set [3] it was 1480 nM.

With `C=CCc1c(/C=C/c2cc(O)c(CC=C(C)C)c(O)c2)cc2c(c1O)O[C@]1(C)CC[C@@H](O)C(C)(C)[C@H]1C2`, in data set [1], the Ki stood at 119 nM. Also, the values for the IC50 in data set [2] and in data set [3] were 2860 nM and 457 nM, respectively.

In the case of `COc1cc(CCc2cc(O)c3c(c2)OC(C)(C)CC3)cc2c1O[C@]1(C)CC[C@@H](O)C(C)(C)[C@H]1C2`, the Ki in data set [1] turned out to be 46 nM. For the same molecule, the IC50 was greater than 10000 nM in data set [2] and 3850 nM in data set [3].

For the molecule `C#CCOc1cc(/C=C/c2cc(O)c(CC=C(C)C)c(O)c2)cc2c1O[C@]1(C)CC[C@@H](O)C(C)(C)[C@H]1C2`, in data set [1], the Ki is 43 nM. Also, the results for the IC50 in data set [2] and in data set [3] were 3900 nM and 286 nM, respectively.

As for `CC(C)=CCc1c(O)cc(/C=C/c2cc(O)c3c(c2)C[C@@H]2C(C)(C)[C@H](O)[C@H](O)C[C@@]2(C)O3)cc1O` [VEDELIANIN], the Ki in data set [1] is less than 1 nM. For the same molecule, the IC50 in data set [2] was found to be 966 nM; in data set [3], 15 nM.

On to `CC(C)=CCC/C(C)=C/Cc1cc(/C=C/c2cc(O)c(CC=C(C)C)c(O)c2)cc(O)c1O` [MAPPAIN], for which, in data set [1], the Ki is 3000 nM. The IC50 is greater than 10000 nM in data set [2] and 7000 nM in data set [3].

For `C=CCOc1cc(/C=C/c2cc(O)c(CC=C(C)C)c(O)c2)cc2c1O[C@]1(C)CC[C@@H](O)C(C)(C)[C@H]1C2`, the inhibition constant Ki in data set [1] was determined as 31 nM. Also, the IC50 in data set [2] is 5000 nM; in data set [3], 420 nM.

With `CC1(C)CCc2c(O)cc(CCc3cc(O)c4c(c3)C[C@@H]3C(C)(C)[C@H](OC=O)CC[C@@]3(C)O4)cc2O1`, the Ki in data set [1] is 3220 nM. Moreover, the IC50 in data set [2] was 3040 nM; in data set [3], 67 nM.

For `CC(C)=CCc1c(O)cc(/C=C/c2cc3c(c4c2C=CCO4)O[C@]2(C)CC[C@@H](O)C(C)(C)[C@H]2C3)cc1O`, the Ki in data set [1] stood at 37 nM. Also, the IC50 is greater than 10000 nM in data set [2] and 481 nM in data set [3].

On to `COc1cc(/C=C/c2cc(O)c3c(c2)OC(C)(C)CC3)cc2c1O[C@]1(C)C[C@@H](O)[C@@H](O)C(C)(C)[C@H]1C2`, for which the Ki in data set [1] was 16 nM. Further, the IC50 is 1100 nM in data set [2] and 336 nM in data set [3].

In the case of `COc1cc(/C=C/c2cc(O)c3c(c2)OC(C)(C)CC3)cc2c1O[C@]1(C)CC[C@@H](OC=O)C(C)(C)[C@H]1C2`, the Ki in data set [1] is 523 nM. Further, the results for the IC50 in data set [2] and in data set [3] were 2420 nM and 380 nM, respectively.

As for `COc1cc(/C=C/c2cc(O)c(CC=C(C)C)c(O)c2)cc2c1O[C@]1(C)CC[C@@H](O)C(C)(C)[C@H]1C2` [SCHWEINFURTHIN F], the Ki in data set [1] was 6 nM. Further, the IC50 in data set [2] was determined as 605 nM; in data set [3], 98 nM.

As for `COc1cc(/C=C/c2cc(O)c(CC=C(C)C)c(O)c2)cc2c1O[C@]1(C)C[C@@H](O)[C@@H](O)C(C)(C)[C@H]1C2` [SCHWEINFURTHIN E], the Ki in data set [1] was less than 1 nM. The IC50 in data set [2] came to 397 nM; in data set [3], 22 nM.

Turning to `CC1(C)CCc2c(O)cc(CCc3cc(O)c4c(c3)C[C@@H]3C(C)(C)[C@H](O)CC[C@@]3(C)O4)cc2O1`, the Ki in data set [1] was less than 1 nM. Also, the IC50 was found to be 3910 nM in data set [2] and 77 nM in data set [3].

Consider `COc1cc(/C=C/c2cc(O)c3c(c2)OC(C)(C)CC3)cc2c1O[C@]1(C)CC[C@@H](O)C(C)(C)[C@H]1C2`, for which the Ki in data set [1] was found to be 64 nM. Further, the IC50 is 2530 nM in data set [2] and 478 nM in data set [3].

For the molecule `CC1(C)CCc2c(O)cc(/C=C/c3cc(O)c4c(c3)C[C@@H]3C(C)(C)[C@H](O)CC[C@@]3(C)O4)cc2O1`, in data set [4], the microsomal CLint at 2.5 µM came out at 32 µL/min/mg. For the same molecule, the Ki in data set [1] was less than 1 nM. The IC50 in data set [2] was determined as 647 nM; in data set [3], 9.4 nM. The remaining at 0.75 h, 2.5 µM is 48.6% in data set [5] and 100% in data set [7]. Also, the remaining at 2 h, 5 µM in data set [6] came out at 100%.

The values above are taken from ChEMBL document CHEMBL5370602, “Structure-Based Design of a Lead Compound Derived from Natural Schweinfurthins with Antitumor Properties That Target Oxysterol-Binding Protein” (J Med Chem, 2023).
